# The source made the active and inactive calls.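 The calls were made as follows, unless noted: active = GFP response above 150% of the DMSO level; inconclusive = fewer than 70 events counted for a yeast strain; inactive = the rest.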
# Key:
# [1] = RPL19A-GFP modulators, yeast TOR pathway, confirmation, cell-based, S. cerevisiae, flow cytometry, cherry picks, mother/daughter gates (AID 2270;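 active = GFP response below 50% of the DMSO control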); conditions: S. cerevisiae RPL19A-GFP strain, 3 h, at 10 µM, stronger effect = lower value, 100 = same GFP as DMSO wells
# [2] = LAP4-GFP expression modulators in yeast, confirmation, cell-based, cherry picks, flow cytometry, mother/daughter gates (AID 2271;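 active = GFP response above 150% of the DMSO control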;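 also: ratio of sample to DMSO plate mean so 100% equals DMSO level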); conditions: S. cerevisiae LAP4-GFP strain, 3 h, at 10 µM, stronger effect = higher value, 100 means same as DMSO control
# Outline: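 System: GFP-fusion yeast strain; Incubation: compound exposure 3 h at 30 °C, end-over-end rotation; Measured by: GFP by flow cytometry; Read-out: median GFP fluorescence as percent of plate-mean DMSO wells; Medium: synthetic complete (SC) yeast growth medium; Compound: single test-compound dose, 10 µM final; Benchmarks: DMSO-only negative wells, rapamycin 400 ng/mL positive wells.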
# [3] = modulators of MEP2-GFP levels in yeast, confirmation, S. cerevisiae, flow cytometry GFP, cherry picks (AID 2272;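 active = GFP response above 150% of the DMSO control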;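 also: ratio of well signal to plate DMSO mean so 100% equals DMSO level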); conditions: S. cerevisiae MEP2-GFP strain, 3 h, at 10 µM, stronger effect = higher value
# [4] = AGP1-GFP expression modulators, hit retest, confirmation, cell-based, flow cytometry, S. cerevisiae, cherry picks (AID 2273);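 also: median GFP channel fluorescence over the whole cell population gate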; conditions: S. cerevisiae AGP1-GFP strain, 3 h, at 10 µM
# [5] = modulators of CIT2-GFP expression in yeast, confirmation, S. cerevisiae, GFP fusion, cherry picks, mother/daughter gates (AID 2274); conditions: S. cerevisiae CIT2-GFP strain, flow cytometry, 3 h, at 10 µM, stronger effect = higher value
# [6] = measured here: daughter cell gate
# [7] = measured here: mother cell gate
# [8] = measured here: daughter cell gate response
# [9] = measured here: mother cell gate response
SMILES,GFP response vs DMSO [1],"GFP response vs DMSO [1, 6] [%]","GFP response vs DMSO [1, 7] [%]",GFP response relative to DMSO [2],"GFP response relative to DMSO [2, 8] [%]","GFP response relative to DMSO [2, 9] [%]",GFP response vs DMSO [3],"GFP response, % of DMSO [4]","GFP response, % of DMSO [5]","GFP response, % of DMSO [5, 6] [%]","GFP response, % of DMSO [5, 7] [%]"
O=C(NC(=S)NNC(=O)c1ccc(Cl)cc1Cl)c1cccnc1,102% (inactive),103,102,97.3% (inactive),96.6,98.2,101% (inactive),104% (inactive),98.4% (inactive),100,96.7
CN1CCN(CC(=O)N2CCn3c4c(c5cc(C6CCCCC6)ccc53)CCCC42)CC1 (stereo not drawn),90.7% (inactive),86.4,92.7,116% (inactive),109,119,108% (inactive),95.8% (inactive),90.7% (inactive),89,88.6
N#C/C(=C\c1c(N2CCC(C(N)=O)CC2)nc2ccccn2c1=O)C(=O)NCc1ccco1,97.8% (inactive),98.8,97.6,101% (inactive),99.3,99.5,102% (inactive),99.3% (inactive),104% (inactive),102,101
O=C(Oc1ccnc2cc(Cl)ccc12)N1CCCCCC1,99.3% (inactive),97.3,95,114% (inactive),111,117,437% (active),185% (active),92.6% (inactive),93.2,89.1
CN1CCN(C(=O)CC2C(=O)NCCN2Cc2ccc(-c3ccccc3)cc2)CC1 (stereo not drawn),96.2% (inactive),96.2,98.5,100% (inactive),102,99.5,97.5% (inactive),99.7% (inactive),97.8% (inactive),100,99.1
O=C(c1ccc(OCC2CCCO2)cc1)N1CCN(c2ccccc2)CC1 (stereo not drawn),98.7% (inactive),98.4,98.4,104% (inactive),102,105,103% (inactive),102% (inactive),100% (inactive),101,100
Cc1ccc(-c2csc3ncn(Cc4ccc(C(=O)O)cc4)c(=O)c23)cc1C,98.8% (inactive),97.3,99,117% (inactive),114,120,105% (inactive),116% (inactive),106% (inactive),105,107
O=C(CCCCCN1C(=O)c2cccc3cccc(c23)C1=O)N1CCOCC1,102% (inactive),101,102,102% (inactive),101,103,99% (inactive),99.8% (inactive),103% (inactive),101,103
CSc1ccc(/C=C/C(=O)c2ccc(NC(=O)C(C)C)cc2)cc1,98.8% (inactive),97.5,99.1,107% (inactive),103,111,100% (inactive),93.5% (inactive),92.6% (inactive),93.2,90.2
O=C(Nc1cc(Sc2ccccn2)cc([N+](=O)[O-])c1)c1cccc(F)c1,96.9% (inactive),96.1,95.9,101% (inactive),96,102,106% (inactive),95.7% (inactive),97.2% (inactive),95.8,94.9
Cc1ccc(N2C(=O)C3C4C=CC(CNC(=S)Nc5ccc(Cl)cc5)(O4)C3C2=O)cc1 (stereo not drawn),102% (inactive),101,100,101% (inactive),103,102,102% (inactive),102% (inactive),99.1% (inactive),98.1,97.7
CCCc1[nH]nc2c1C1(C(=O)N(CC)c3ccccc31)C(C#N)=C(N)O2 (stereo not drawn),96.6% (inactive),95.9,96.9,96.7% (inactive),97.6,94,98.3% (inactive),98.5% (inactive),101% (inactive),99.1,101
O=C1c2ccccc2C(=O)C2OC12 (stereo not drawn),101% (inactive),99.6,88.1,218% (active),179,201,226% (active),133% (inactive),101% (inactive),100,85.8
CNC(=O)/C(C#N)=C/c1c(N2CC(C)OC(C)C2)nc2ccccn2c1=O (stereo not drawn),97.6% (inactive),88.7,90.1,94.4% (inactive),92.6,92,101% (inactive),110% (inactive),98.8% (inactive),95.6,85.8
Cc1cc(C=C2C(=O)c3ccccc3C2=O)c(C)n1-c1cccc(C(=O)O)c1,100% (inactive),101,101,96.1% (inactive),98.2,95.1,101% (inactive),100% (inactive),112% (inactive),110,113
COc1ccc2c(c1)C=Cc1ccccc1O2,98.4% (inactive),97.6,99.5,99.2% (inactive),99.2,99.3,98.3% (inactive),95.6% (inactive),104% (inactive),106,102
O=C1[C@@H]2C3C=CC(O3)[C@@H]2C(=O)N1c1ccccc1,101% (inactive),102,100,107% (inactive),107,109,101% (inactive),107% (inactive),100% (inactive),101,100

SMILES,GFP response vs DMSO [1],"GFP response vs DMSO [1, 6] [%]","GFP response vs DMSO [1, 7] [%]",GFP response relative to DMSO [2],"GFP response relative to DMSO [2, 8] [%]","GFP response relative to DMSO [2, 9] [%]",GFP response vs DMSO [3],"GFP response, % of DMSO [4]","GFP response, % of DMSO [5]","GFP response, % of DMSO [5, 6] [%]","GFP response, % of DMSO [5, 7] [%]"
Cc1ccc(-c2ccc(CCC(=O)O)o2)cc1,102% (inactive),95.9,101,147% (inactive),139,150,95.7% (inactive),94.8% (inactive),90% (inactive),85,90.2
CCOC(=O)CS(=O)(=O)c1nc(-c2ccccc2)cc(C(F)(F)F)n1,101% (inactive),105,96.2,204% (active),192,206,130% (inactive),110% (inactive),110% (inactive),110,101
O=C1c2cccc3c([N+](=O)[O-])ccc(c23)C(=O)N1CCc1ccccn1,103% (inactive),104,99.2,164% (active),157,156,286% (active),120% (inactive),158% (active),156,144
Cc1cc(C(=O)Nc2nc(-c3ccccn3)cs2)ccc1[N+](=O)[O-],104% (inactive),107,97.2,158% (active),149,155,107% (inactive),84.3% (inactive),105% (inactive),110,99.3
CC(=O)NN1C(=O)/C(=C/c2ccc(Br)o2)SC1=S,103% (inactive),101,102,128% (inactive),122,126,139% (inactive),111% (inactive),153% (active),150,150
COc1ccc(C(=O)/C(=C/O)N=Nc2ccc(F)cc2)cc1,99.1% (inactive),97.8,98.6,106% (inactive),89.3,109,102% (inactive),91.4% (inactive),83.5% (inactive),85.3,80.5
COC(=O)c1ccc2nc(Nc3nc4ccc(F)cc4s3)sc2c1,101% (inactive),101,102,81.8% (inactive),84.8,86,97.8% (inactive),97% (inactive),108% (inactive),105,109
CCN(CC)CCNC(=O)Cn1c(-c2ccccn2)nc2ccccc21,99.5% (inactive),98.1,99.6,96.2% (inactive),98.7,98.3,100% (inactive),94.3% (inactive),97.8% (inactive),96.5,97.7
CCOc1cc(/C=C2/N=C(c3ccc4c(c3)OCO4)OC2=O)ccc1OC(C)=O,92% (inactive),87.5,94.2,95.7% (inactive),95.9,96.2,101% (inactive),103% (inactive),97.3% (inactive),95.6,98.1
Cc1cc(O)c(C(=O)/C=C/c2cccc([N+](=O)[O-])c2)c(=O)o1,98.7% (inactive),101,95.8,149% (inactive),142,152,110% (inactive),107% (inactive),86.1% (inactive),90.5,81.5
O=[N+]([O-])c1ccc(S(=O)(=O)c2ccccc2)nc1,84.5% (inactive),96.4,77.4,176% (active),156,174,126% (inactive),114% (inactive),108% (inactive),131,91.5
CC(=O)Nc1ccc(NC(=O)CSc2ncc(C(=O)Nc3ccccc3)c(=O)n2C)cc1,96.6% (inactive),97.1,99.1,97% (inactive),97.5,97.3,96.8% (inactive),103% (inactive),105% (inactive),103,104
CCOC(=O)c1sc(NC(=O)c2ccc3ncsc3c2)nc1C,98% (inactive),95,94.8,95.3% (inactive),96,93.4,110% (inactive),96.4% (inactive),98.6% (inactive),95.8,93.8
COc1cc(/C=C2\N=C(c3ccccc3)OC2=O)ccc1OC(C)=O,94.9% (inactive),93.5,96.3,101% (inactive),98.2,102,112% (inactive),107% (inactive),113% (inactive),111,113
COc1cccc(C(=O)Nc2ccc(C)cc2)c1,100% (inactive),99.9,100,101% (inactive),99.2,101,102% (inactive),91.2% (inactive),107% (inactive),106,106
O=C(c1ccc(Cl)cc1)N1CCN(c2cccc3[nH]ccc23)CC1,94.6% (inactive),94.1,93.1,108% (inactive),107,105,105% (inactive),91.9% (inactive),96.9% (inactive),99.1,95
Cc1[nH]c(-c2ccccn2)nc(=S)c1Cl,106% (inactive),98.1,95.8,303% (active),215,266,118% (inactive),–,107% (inactive),115,91.5

# — PubChem BioAssay
